Assay results: publication PMC4749511 (Bioorganic & medicinal chemistry, 2015)
“Also recorded” adds a separate entry of the source.

Legend:
rat FTase = rat FTase (Rattus norvegicus, UniProt Q02293+Q04631); experiment: Fluorescence-based FTase assay; type: biochemical; details: tested at 10, 25 and 50 μM
Summary of the method: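 Rat FTase added in enzyme solution (62.5 nM FTase, Tris pH 7.5, ZnCl2, MgCl2, KCl, DTT, BSA) to start reaction. Wells held dansyl-GCVLS, FPP, DTT, Tris pH 7.5, MgCl2, ZnCl2, octyl-β-D-glucopyranoside and test compound in DMSO (12.5 μL DMSO per 250 μL). Fluorescence read at 340 nm excitation, 535 nm emission, every 40 s for 1 h. Rate from first 10 min converted to nM/s via νi = RP/ΔF.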

human Rce1 (HsRce1) [1] = molecular target: T1, human Rce1 (HsRce1) (Homo sapiens, UniProt Q9Y256); experiment: In vitro fluorescence-based CaaX proteolysis assay; type: biochemical; details: single-point, 10 μM
T1 sequence (Q9Y256 1-329): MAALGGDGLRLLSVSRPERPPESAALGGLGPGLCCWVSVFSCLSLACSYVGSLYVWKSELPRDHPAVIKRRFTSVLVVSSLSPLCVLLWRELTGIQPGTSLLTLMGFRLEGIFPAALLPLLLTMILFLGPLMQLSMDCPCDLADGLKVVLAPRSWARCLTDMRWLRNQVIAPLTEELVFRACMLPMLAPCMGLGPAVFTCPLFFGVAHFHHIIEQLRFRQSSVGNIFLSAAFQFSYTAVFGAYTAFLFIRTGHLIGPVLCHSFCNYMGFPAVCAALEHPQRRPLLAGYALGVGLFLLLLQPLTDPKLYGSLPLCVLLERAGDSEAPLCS
Summary of the method: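 Membranes from yeast expressing HsRce1, in 200 mM Tris pH 7.5, 200 mM NaCl, 1 mg/mL BSA. Preincubated with test compound (from 50× DMSO stock) for 15 min at 30 °C in duplicate wells. Started with quenched ABZ-KSKTKC(farnesyl)QLIM at 20 μM final; membranes 0.25 mg/mL final. Fluorescence 320/420 nm read every 30-60 s for 60 min at 30 °C. Initial velocities expressed as % of DMSO control, normalised by trypsin (10 μg/mL) full digestion.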

EGFP-K-Ras (K-Ras4b) = experiment: EGFP-K-Ras plasma membrane localization by confocal microscopy; type: cell-based, human; details: HCT-116 cells, 20 hours
Summary of the method: (§1)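 HCT-116 cells (DMEM, 10% FBS, 1% NEAA, 37 °C, 5% CO2) seeded at 4 × 10^4 per glass-bottom well and transfected 24 h later with the EGFP-Ras plasmid (0.5 μg DNA per 1 μL TrueFect). Treated with FTI or DMSO vehicle for 20 h, then live confocal imaging (488 nm excitation, 500-600 nm emission), at least 40 cells per condition. Normalised (0-1) line-scan intensity across each cell; PM width 1 μm.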

human Rce1 (HsRce1) [2] = molecular target: T1, human Rce1 (HsRce1); details: read-out: HsRce1 IC50; in vitro proteolysis assay; cited from earlier work
GFP-Ras2p reporter = details: yeast cells; cited from earlier work
EGFP-H-Ras = EGFP-H-Ras plasma membrane localization by confocal microscopy; type: cell-based, human; details: HCT-116 cells, FTI 2 μM, 20 hours
Summary of the method: as §1

EGFP-N-Ras = EGFP-N-Ras plasma membrane localization by confocal microscopy; type: cell-based, human; details: HCT-116 cells, FTI 2 μM, 20 hours
Summary of the method: as §1

O=C(O)c1ccc(NC(c2ccc(Br)cc2)c2ccc3cccnc3c2O)cc1 (stereo not drawn) [Compound 5, 4-(((4-Bromophenyl)(8-hydroxyquinolin-7-yl)methyl)amino)benzoic acid]
FTase activity inhibition (in words) (rat FTase): not inhibited

O=[N+]([O-])c1ccc(C(Nc2ccccc2)c2ccc3cccnc3c2O)cc1 (stereo not drawn) [Compound 7, reference compound]
HsRce1 inhibition (in words) (human Rce1 (HsRce1) [1]): did not inhibit HsRce1 activity significantly

O=C(O)c1ccc(NC(c2ccccc2)c2ccc3cccnc3c2O)cc1 (stereo not drawn) [Compound 1, 4-(((8-Hydroxyquinolin-7-yl)(phenyl)methyl)amino)benzoic acid]
K-Ras PM association (percent of total fluorescence at the PM) (EGFP-K-Ras (K-Ras4b); Rce1 inhibitor 25 μM): more effective at mislocalizing K-Ras than the FTI
IC50 (human Rce1 (HsRce1) [2]): 9 µM
GFP-Ras2p reporter mislocalization (in words) (GFP-Ras2p reporter): mislocalizes a GFP-Ras2p reporter

N#Cc1ccc(C(Nc2ccc(C(=O)O)cc2)c2ccc3cccnc3c2O)cc1 (stereo not drawn) [Compound 3, 4-(((4-Cyanophenyl)(8-hydroxyquinolin-7-yl)methyl)amino)benzoic acid]
HsRce1 inhibition (in words) (human Rce1 (HsRce1) [1]): did not inhibit HsRce1 activity significantly

O=C(O)c1ccc(NC(c2ccc3cccnc3c2O)c2c(F)cc(Br)cc2F)cc1 (stereo not drawn) [Compound 25, 4-(((4-Bromo-2,6-difluorophenyl)(8-hydroxyquinolin-7-yl)methyl)amino)benzoic acid]
HsRce1 inhibition (in words) (human Rce1 (HsRce1) [1]): no significant reduction in Rce1 activity

CCOC(=O)c1ccc(NC(c2ccccc2)c2ccccc2)cc1 [Compound 48, Ethyl 4-(benzhydrylamino)benzoate]
HsRce1 inhibition (in words) (human Rce1 (HsRce1) [1]): Neither the ethyl ester 48 nor the acid derivative 51 showed any effect upon inhibition of the enzyme

CCOC(=O)c1ccc(NC(c2ccccc2)c2ccc(Br)cc2)cc1 (stereo not drawn) [Compound 49, Ethyl 4-(((4-bromophenyl)(phenyl)methyl)amino)benzoate]
HsRce1 inhibition (in words) (human Rce1 (HsRce1) [1]): relatively inactive

O=C(O)c1ccc(NC(c2ccccc2)c2ccccc2)cc1 [Compound 51, 4-(Benzhydrylamino)benzoic acid]
HsRce1 inhibition (in words) (human Rce1 (HsRce1) [1]): inactive; also recorded: Neither the ethyl ester 48 nor the acid derivative 51 showed any effect upon inhibition of the enzyme

Oc1ccc2ccc(O)c(C(Nc3ccccc3)c3ccccc3)c2c1 (stereo not drawn) [Compound 35, 1-(Phenyl(phenylamino)methyl)naphthalene-2,7-diol]
HsRce1 inhibition (in words) (human Rce1 (HsRce1) [1]): weaker inhibitors

O=C(O)c1ccc(NC(c2ccccc2)c2ccc(Br)cc2)cc1 (stereo not drawn) [Compound 52, 4-(((4-Bromophenyl)(phenyl)methyl)amino) benzoic acid]
HsRce1 inhibition (in words) (human Rce1 (HsRce1) [1]): relatively inactive

c1ccc(NC(c2ccccc2)c2ccc3ccccc3c2)cc1 (stereo not drawn) [Compound 44, N-(naphthalen-2-yl(phenyl)methyl)aniline]
HsRce1 inhibition (in words) (human Rce1 (HsRce1) [1]): little inhibitory activity

CCCCCCCCOc1ccc(C(Nc2ccccc2)c2ccc3cccnc3c2O)cc1 (stereo not drawn) [Compound 26, 7-((4-(Octyloxy)phenyl)(phenylamino)methyl)quinolin-8-ol]
HsRce1 inhibition (in words) (human Rce1 (HsRce1) [1]): did not inhibit HsRce1 activity significantly

Methyl 4-(((8-methoxyquinolin-7-yl)(phenyl)methyl)amino)benzoate [Compound 32]
HsRce1 inhibition (in words) (human Rce1 (HsRce1) [1]): little inhibitory activity

Oc1c(C(Nc2ccccc2)c2ccccc2)ccc2cccnc12 (stereo not drawn) [Compound 2, 7-(Phenyl(phenylamino)methyl)quinolin-8-ol]
K-Ras PM association (percent of total fluorescence at the PM) (EGFP-K-Ras (K-Ras4b); Rce1 inhibitor 25 μM): more effective at mislocalizing K-Ras than the FTI
FTase activity inhibition (in words) (rat FTase): not inhibited

O=C(O)c1ccc(NC(c2cccnc2)c2ccc3cccnc3c2O)cc1 (stereo not drawn) [Compound 16, 4-(((8-Hydroxyquinolin-7-yl)(pyridin-3-yl)methyl)amino)benzoic acid]
HsRce1 inhibition (in words) (human Rce1 (HsRce1) [1]): no significant reduction in Rce1 activity

Oc1c(C(Nc2ccccc2)c2ccccc2)cc(Br)c2ccccc12 (stereo not drawn) [Compound 33, 4-Bromo-2-(phenyl(phenylamino)methyl)naphthalen-1-ol]
HsRce1 inhibition (in words) (human Rce1 (HsRce1) [1]): retained inhibitory activity

CC[C@H](C)[C@@H](CO[C@@H](Cc1ccccc1)C(=O)N[C@@H](CCS(C)(=O)=O)C(=O)OC(C)C)NC[C@@H](N)CS [L744,832]
H-Ras PM association (percent of total fluorescence at the PM) (EGFP-H-Ras): < 10%
N-Ras PM association (percent of total fluorescence at the PM) (EGFP-N-Ras): < 10%
K-Ras PM association (percent of total fluorescence at the PM) (EGFP-K-Ras (K-Ras4b); FTI 2 μM): ~35%

O=C(O)c1ccc(NC(c2ccccn2)c2ccc3cccnc3c2O)cc1 (stereo not drawn) [Compound 15, 4-(((8-Hydroxyquinolin-7-yl)(pyridin-2-yl)methyl)amino)benzoic acid]
HsRce1 inhibition (in words) (human Rce1 (HsRce1) [1]): no significant reduction in Rce1 activity

O=C(O)c1cccc(NC(c2ccccc2)c2ccc3ccccc3c2O)c1 (stereo not drawn) [Compound 30, 3-(((1-Hydroxynaphthalen-2-yl)(phenyl)methyl)amino)benzoic acid]
FTase activity inhibition (in words) (rat FTase): not inhibited

Oc1c(C(Nc2ccccc2)c2c(F)cc(Br)cc2F)ccc2cccnc12 (stereo not drawn) [Compound 24, 7-((4-Bromo-2,6-difluorophenyl)(phenylamino)methyl)quinolin-8-ol]
HsRce1 inhibition (in words) (human Rce1 (HsRce1) [1]): no significant reduction in Rce1 activity

O=C(O)c1ccc(NC(c2ccc(F)cc2)c2ccc3cccnc3c2O)cc1 (stereo not drawn) [Compound 6, 4-(((4-Fluorophenyl)(8-hydroxyquinolin-7-yl)methyl)amino)benzoic acid]
K-Ras PM association (percent of total fluorescence at the PM) (EGFP-K-Ras (K-Ras4b); Rce1 inhibitor 25 μM): more effective at mislocalizing K-Ras than the FTI

c1ccc(NC(c2ccccc2)c2ccc3cccnc3c2)cc1 (stereo not drawn) [Compound 43, N-(Phenyl(quinolin-7-yl)methyl)aniline]
HsRce1 inhibition (in words) (human Rce1 (HsRce1) [1]): little inhibitory activity

Oc1c(CNc2ccccc2)ccc2cccnc12 [Compound 20, 7-((Phenylamino)methyl)quinolin-8-ol]
HsRce1 inhibition (in words) (human Rce1 (HsRce1) [1]): no significant effect on Rce1 proteolysis activity

O=C(O)c1ccc(NC(c2ccc3cccnc3c2O)C2CCCCC2)cc1 (stereo not drawn) [Compound 17, 4-((Cyclohexyl(8-hydroxyquinolin-7-yl)methyl)amino)benzoic acid]
K-Ras PM association (percent of total fluorescence at the PM) (EGFP-K-Ras (K-Ras4b); Rce1 inhibitor 25 μM): more effective at mislocalizing K-Ras than the FTI

Oc1ccc2ccccc2c1C(Nc1ccccc1)c1ccccc1 (stereo not drawn) [Compound 34, 1-(Phenyl(phenylamino)methyl)naphthalen-2-ol]
HsRce1 inhibition (in words) (human Rce1 (HsRce1) [1]): weaker inhibitors

CCOC(=O)c1ccc(NC(c2ccc(Br)cc2)c2ccc(Br)cc2)cc1 [Compound 50, Ethyl 4-((bis(4-bromophenyl)methyl)amino)benzoate]
HsRce1 inhibition (in words) (human Rce1 (HsRce1) [1]): relatively inactive

C[C@@H](N[C@H](c1ccccc1)c1c(O)ccc2ccccc12)c1ccccc1 [Compound 47]
HsRce1 inhibition (in words) (human Rce1 (HsRce1) [1]): weaker inhibitors

O=C(O)c1ccc(NC(c2ccc(Br)cc2)c2ccc(Br)cc2)cc1 [Compound 53, 4-((bis(4-Bromophenyl)methyl)amino)benzoic acid]
HsRce1 inhibition (in words) (human Rce1 (HsRce1) [1]): relatively inactive
